Measured values published in publication PMC10825549 (JID Innovations, 2023).

Columns and labels:
[1] = biological target: BTK (Homo sapiens, UniProt Q06187); assay: IC50 for kinases of potential cross-over; type: biochemical
[2] = biological target: RSK2 (Homo sapiens, UniProt P51812); assay: IC50 for kinases of potential cross-over; type: biochemical
[3] = biological target: LRRK2 (Homo sapiens, UniProt Q5S007); assay: IC50 for kinases of potential cross-over; type: biochemical
[4] = Metabolic stability in liver microsomes; type: in vitro ADME; conditions: dog
Procedure, shortened: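 Test compound from 1 mM DMSO solution preincubated 5 min with dog, human, monkey, rat or minipig liver microsomes. NADPH (10 mM) then added. Reactions stopped at 0, 5, 15 and 30 min with 0.05% formic acid in acetonitrile containing loperamide internal standard. Supernatants analysed by LC-MS/MS; n = 1 per microsome species.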

[5] = biological target: CYP1A2 (Homo sapiens, UniProt P05177); assay: Cytochrome P450 phenotyping; type: in vitro ADME; conditions: recombinant human CYP1A2; with NADPH; 60 minutes; n = 1
Chain of CYP1A2 (P05177 whole entry): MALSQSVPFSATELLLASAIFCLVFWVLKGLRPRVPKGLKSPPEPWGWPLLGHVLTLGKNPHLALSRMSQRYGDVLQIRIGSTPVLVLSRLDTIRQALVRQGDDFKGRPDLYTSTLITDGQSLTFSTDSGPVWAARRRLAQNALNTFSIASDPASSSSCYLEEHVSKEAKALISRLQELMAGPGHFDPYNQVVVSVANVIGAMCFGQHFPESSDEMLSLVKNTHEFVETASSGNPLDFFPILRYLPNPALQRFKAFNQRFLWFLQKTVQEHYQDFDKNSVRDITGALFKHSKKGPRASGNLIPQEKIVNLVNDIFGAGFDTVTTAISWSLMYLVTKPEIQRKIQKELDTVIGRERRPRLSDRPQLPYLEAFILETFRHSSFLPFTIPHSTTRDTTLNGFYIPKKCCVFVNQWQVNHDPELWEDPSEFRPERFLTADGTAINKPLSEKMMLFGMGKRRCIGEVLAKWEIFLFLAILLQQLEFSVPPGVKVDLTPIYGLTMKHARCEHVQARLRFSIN
Procedure, shortened: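 Recombinant human CYPs prepared at CYP1A2 200 nM, CYP2B6/2C8 250 nM, CYP2C9 100 nM, CYP2D6 50 nM. Test compound added as 2 μM DMSO dosing solution on ice. Plate prewarmed, then 8 mM NADPH solution or blank buffer added. Incubation 60 min (1A2, 2B6, 2C8) or 30 min (2C9, 2D6). Stopped with acetonitrile plus internal standard; supernatant by LC-MS/MS; n = 1.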

[6] = Phase 2a study ATI-1777-AD-201: plasma pharmacokinetics; type: in vivo, human
Procedure, shortened: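 Participants with moderate/severe AD applied 2% topical solution twice daily for 4 weeks. Plasma test compound measured by sparse sampling, 8 samples per participant. Concentrations expressed relative to the Jak1/3 IC50.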

Chain of LRRK2 (Q5S007 whole entry): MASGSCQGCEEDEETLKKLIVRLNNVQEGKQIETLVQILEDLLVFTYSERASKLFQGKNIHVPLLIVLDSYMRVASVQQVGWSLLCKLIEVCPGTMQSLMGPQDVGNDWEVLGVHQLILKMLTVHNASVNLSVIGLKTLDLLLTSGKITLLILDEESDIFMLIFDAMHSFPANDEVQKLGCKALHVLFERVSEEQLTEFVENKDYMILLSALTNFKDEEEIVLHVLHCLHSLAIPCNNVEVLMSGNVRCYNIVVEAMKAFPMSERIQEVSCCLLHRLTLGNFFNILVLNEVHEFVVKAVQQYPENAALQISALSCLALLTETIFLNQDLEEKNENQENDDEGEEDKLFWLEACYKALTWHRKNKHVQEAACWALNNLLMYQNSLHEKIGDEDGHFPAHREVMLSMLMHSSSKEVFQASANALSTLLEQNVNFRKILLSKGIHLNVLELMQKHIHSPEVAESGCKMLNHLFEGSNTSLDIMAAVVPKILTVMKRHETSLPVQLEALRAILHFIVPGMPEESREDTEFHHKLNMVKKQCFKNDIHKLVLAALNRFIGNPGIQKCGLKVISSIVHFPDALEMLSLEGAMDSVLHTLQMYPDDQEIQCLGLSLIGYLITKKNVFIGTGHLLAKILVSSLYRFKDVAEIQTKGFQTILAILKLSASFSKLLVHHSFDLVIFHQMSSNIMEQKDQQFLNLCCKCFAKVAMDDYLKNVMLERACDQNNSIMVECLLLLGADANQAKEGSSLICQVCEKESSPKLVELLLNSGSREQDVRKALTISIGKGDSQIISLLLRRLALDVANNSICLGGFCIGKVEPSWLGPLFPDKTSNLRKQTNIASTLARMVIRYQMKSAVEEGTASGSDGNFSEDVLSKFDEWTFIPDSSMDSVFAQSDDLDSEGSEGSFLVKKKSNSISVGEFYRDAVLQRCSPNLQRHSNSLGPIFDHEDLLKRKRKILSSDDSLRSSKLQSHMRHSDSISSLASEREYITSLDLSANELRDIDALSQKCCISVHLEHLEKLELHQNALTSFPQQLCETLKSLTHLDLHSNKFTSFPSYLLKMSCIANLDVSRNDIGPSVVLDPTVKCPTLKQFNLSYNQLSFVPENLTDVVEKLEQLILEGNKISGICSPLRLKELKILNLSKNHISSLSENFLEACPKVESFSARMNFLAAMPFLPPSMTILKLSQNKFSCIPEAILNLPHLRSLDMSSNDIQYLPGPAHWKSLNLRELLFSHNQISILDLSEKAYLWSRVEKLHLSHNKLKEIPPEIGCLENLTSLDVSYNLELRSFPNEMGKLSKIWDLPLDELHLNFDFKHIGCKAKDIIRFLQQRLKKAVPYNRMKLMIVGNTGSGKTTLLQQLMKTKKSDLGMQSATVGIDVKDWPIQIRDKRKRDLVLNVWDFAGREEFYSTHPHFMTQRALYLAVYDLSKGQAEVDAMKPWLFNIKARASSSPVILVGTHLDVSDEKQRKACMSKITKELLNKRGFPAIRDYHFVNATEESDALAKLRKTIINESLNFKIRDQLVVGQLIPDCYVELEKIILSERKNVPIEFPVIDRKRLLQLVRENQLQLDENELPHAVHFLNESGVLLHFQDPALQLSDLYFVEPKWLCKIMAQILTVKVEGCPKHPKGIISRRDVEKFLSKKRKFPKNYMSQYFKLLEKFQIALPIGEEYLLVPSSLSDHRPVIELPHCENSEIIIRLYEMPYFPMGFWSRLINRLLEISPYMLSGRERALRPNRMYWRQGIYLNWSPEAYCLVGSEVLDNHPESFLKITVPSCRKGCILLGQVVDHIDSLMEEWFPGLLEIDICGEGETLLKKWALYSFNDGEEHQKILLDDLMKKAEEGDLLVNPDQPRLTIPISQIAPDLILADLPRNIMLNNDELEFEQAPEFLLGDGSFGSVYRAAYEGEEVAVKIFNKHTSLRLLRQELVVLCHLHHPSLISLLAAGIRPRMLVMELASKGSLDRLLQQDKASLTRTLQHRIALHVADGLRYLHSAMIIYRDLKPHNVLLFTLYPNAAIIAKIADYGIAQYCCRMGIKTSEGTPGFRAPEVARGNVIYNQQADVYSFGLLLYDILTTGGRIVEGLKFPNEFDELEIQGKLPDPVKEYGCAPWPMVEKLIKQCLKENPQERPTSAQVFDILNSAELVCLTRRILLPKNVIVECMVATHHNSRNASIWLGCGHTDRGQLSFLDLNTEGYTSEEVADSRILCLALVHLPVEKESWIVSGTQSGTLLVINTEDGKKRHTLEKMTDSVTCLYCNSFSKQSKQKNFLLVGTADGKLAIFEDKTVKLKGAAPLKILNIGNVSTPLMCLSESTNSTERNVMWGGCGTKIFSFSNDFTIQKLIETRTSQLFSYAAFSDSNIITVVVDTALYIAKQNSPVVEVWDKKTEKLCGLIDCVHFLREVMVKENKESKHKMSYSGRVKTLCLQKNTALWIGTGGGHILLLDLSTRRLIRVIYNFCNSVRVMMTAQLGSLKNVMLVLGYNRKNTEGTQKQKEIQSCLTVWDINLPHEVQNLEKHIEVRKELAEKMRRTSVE
Chain of RSK2 (P51812 whole entry): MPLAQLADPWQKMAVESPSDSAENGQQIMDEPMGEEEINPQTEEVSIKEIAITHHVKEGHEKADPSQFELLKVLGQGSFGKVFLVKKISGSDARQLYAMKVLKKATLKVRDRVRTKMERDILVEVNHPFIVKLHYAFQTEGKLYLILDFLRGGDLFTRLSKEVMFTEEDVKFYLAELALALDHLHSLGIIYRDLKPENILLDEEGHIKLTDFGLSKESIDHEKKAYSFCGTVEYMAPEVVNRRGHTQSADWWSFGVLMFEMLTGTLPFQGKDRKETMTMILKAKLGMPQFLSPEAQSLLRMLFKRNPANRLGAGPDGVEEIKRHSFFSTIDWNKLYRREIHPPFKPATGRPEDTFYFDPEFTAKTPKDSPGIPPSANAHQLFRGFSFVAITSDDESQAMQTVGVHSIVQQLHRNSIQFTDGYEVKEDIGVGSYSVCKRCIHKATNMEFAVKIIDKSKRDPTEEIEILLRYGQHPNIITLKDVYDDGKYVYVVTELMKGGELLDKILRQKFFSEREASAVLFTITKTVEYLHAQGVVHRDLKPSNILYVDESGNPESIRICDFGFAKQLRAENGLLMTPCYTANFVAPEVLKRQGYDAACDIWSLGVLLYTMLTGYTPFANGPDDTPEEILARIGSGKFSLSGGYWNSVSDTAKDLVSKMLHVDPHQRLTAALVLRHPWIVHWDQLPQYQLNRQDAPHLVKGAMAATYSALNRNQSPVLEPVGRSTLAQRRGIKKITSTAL
Chain of BTK (Q06187 whole entry): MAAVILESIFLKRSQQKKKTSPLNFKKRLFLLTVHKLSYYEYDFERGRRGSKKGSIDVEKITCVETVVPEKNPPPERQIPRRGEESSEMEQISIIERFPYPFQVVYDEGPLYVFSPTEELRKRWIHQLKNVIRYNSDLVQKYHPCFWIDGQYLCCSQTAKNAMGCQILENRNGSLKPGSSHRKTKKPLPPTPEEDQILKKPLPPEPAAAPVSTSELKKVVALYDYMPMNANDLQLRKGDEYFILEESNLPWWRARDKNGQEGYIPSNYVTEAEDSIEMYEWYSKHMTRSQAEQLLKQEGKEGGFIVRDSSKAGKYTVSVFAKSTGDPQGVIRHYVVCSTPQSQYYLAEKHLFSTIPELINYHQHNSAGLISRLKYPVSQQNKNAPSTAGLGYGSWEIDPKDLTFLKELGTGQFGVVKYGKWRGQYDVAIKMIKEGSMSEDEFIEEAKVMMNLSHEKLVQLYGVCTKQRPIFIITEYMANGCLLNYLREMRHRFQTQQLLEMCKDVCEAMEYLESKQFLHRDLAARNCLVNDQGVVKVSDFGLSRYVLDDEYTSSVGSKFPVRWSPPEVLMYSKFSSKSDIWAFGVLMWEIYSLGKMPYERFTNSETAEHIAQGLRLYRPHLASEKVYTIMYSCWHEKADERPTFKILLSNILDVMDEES

For CCOC(=O)c1cnc2[nH]ccc2c1N[C@@H]1CCCN(C(=O)CC#N)C1 [ATI-1777, ethyl (R)-4-((1-(2-cyanoacetyl)piperidin-3-yl)amino)-1H-pyrrolo[2,3-b]pyridine-5-carboxylate], the IC50 [1] was 210 nM, the “Fold Selectivity” value ([1]; BTK vs Jak1 (= 1)) was 140 fold and the IC50 [2] was 1050 nM. For the same compound, the “Fold Selectivity” value ([2]; RSK2 vs Jak1 (= 1)) was 700 fold, the IC50 [3] was 48 nM and the “Fold Selectivity” value ([3]; LRRK2 vs Jak1 (= 1)) was 32 fold. It also gave a CLint scaled [4] of 198 mL/min/kg, a microsomal CLint [4] of 46 µL/min/mg and a half-life ([4]; T1/2, Study 1, n = 1) of 17.4 min. The half-life ([4]; T1/2, Study 2, n = 1) was 30 min, the “Percentage Remaining” value [5] was 55.7% and the “all plasma concentrations relative to IC50 for Jak1/3” value ([6]; IC50 45 ng/ml) was “less than half of the IC50”. For the same compound, the “plasma concentrations relative to inhibitory concentrations for Jak1/2” value ([6]; all plasma concentrations) was “below IC10”, the “mean plasma concentration as percentage of the IC50 for Jak1/3” value ([6]; each timepoint, IC50 45 ng/ml) was under 5% and the “participants with samples with concentrations >10% of the IC50 for Jak1/3” value ([6]; in vivo) was “Three”.
